Bioassay records: PubChem BioAssay, Broad Institute
Shown are actives, neighbours in structure and some others; about 2.6% of the full set was active somewhere.
MITF TRPM1 HTS: activators of MITF-driven TRPM1 promoter reporter, primary screen, cell-based, SK-MEL-5, luciferase, single point; SK-MEL-5 TRPM1-promoter luciferase, 24 h; % of positive control, neutral wells = 0; activation, % at 12.5 µM; 300,000 compounds, 0.75% hits; AID 588334, 2011;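 active = mean activation of at least 80% with every replicate also reaching 80%; inconclusive = mean reaches 80% but some replicate falls short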;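 also: 0% = neutral control wells and 100% = parthenolide positive control wells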
Vif inh: HIV Vif self-association inhibitors, primary screen, imaging, HEK293T, single point. HEK293T cells, Vif self-association by quenched fluorescence, 24 h. AID 602346, 2012. inhibition, % at 7.49 µM. 340,000 compounds, 0.35% hits; in the data active = inhibition above about 50%, passing the limit was not always enough; inconclusive = no clear call, values can overlap the other calls; inactive = below about 31%
XiGFP reactiv: activators of inactive X chromosome reactivation, primary screen, imaging, XiGFP fibroblasts, GFP high-content imaging, set 2; activation, % at 7.58 µM; XiGFP mouse fibroblasts, % GFP-positive cells imaging, 3 d; cells co-treated with 5-aza-dC sensitizer; scaled so ellipticine positive control = 100%; 360,000 compounds, 0.055% hits;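 active = mean normalized replicate activation at least 10% and every replicate at or above 10%; inconclusive = only one of the two criteria met; inactive = mean below 10% and not all replicates reach 10%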;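 also: 0% = median of on-plate neutral control wells and 100% = ellipticine 6 µM median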
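Assay system – SV40-immortalized XiGFP fibroblast cells, line 68-5-11 · Buffer or medium – DMEM supplemented with 5-aza-dC as sensitizing agent · Dosing – one concentration, pinned · Benchmarks – positive control ellipticine, 6 µM final · Times – 3 days compound exposure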
esBAF inh: Bmi1 luciferase reporter increase in mESCs, primary screen, esBAF inhibitor project, mouse ES cells, Bmi1 luciferase knock-in, single point. 24 h; 100% = twice the neutral-well signal. reporter increase, % at 12.5 µM. 350,000 compounds, 2% hits; in the data active = activation above about 40%; inconclusive = no clear call, values can overlap the other calls;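 also: 0% = median of the plate's neutral control wells and 100% = double that signal; a rise in the Bmi1 reporter signal indicates esBAF inhibition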
Wnt bcat act: Wnt/beta-catenin pathway activators, primary screen, cell-based, plate reader, single point; Wnt/beta-catenin reporter cell assay, activator; activation, % at 9.35 µM; 300,000 compounds, 1.2% hits; AID 743398, 2014; in the data active = activation above about 30%, passing the limit was not always enough; inconclusive = no clear call, values can overlap the other calls;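 also: 0% = neutral control wells and 100% = positive control wells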
The depositor's hits bear a star; ? = inconclusive; · = no result given; ! = not confirmed by another sample.

SMILES | MITF TRPM1 HTS | Vif inh | XiGFP reactiv | esBAF inh | Wnt bcat act
COc1ccc(NC(=O)N(C)C[C@@H]2OCc3cn(nn3)CCCC(=O)N([C@H](C)CO)C[C@@H]2C)cc1 | · | · | 0 | 0 | ·
O=C(CSc1ccccc1)NCCc1ccc(F)cc1 | · | -1 | 0 | 9 | 2
COc1ccc(NC(=O)Nc2ccccc2OC)cc1 | ? | · | · | 48* | 16
Cc1onc(C(=O)N2CCC(C(N)=O)CC2)c1-c1ccccc1Cl | 10 | 5 | · | -10 | -5
CC(=O)c1cccc(NC(=O)CNC(=O)c2cc3ccccc3o2)c1 | -22 | -5 | 0 | 0 | 1
CO[C@H]1CN(C)C(=O)c2cc(NC(=O)C3CCOCC3)ccc2OC[C@H](C)N(C(=O)c2ccccc2)C[C@H]1C | · | · | 0 | 0 | ·
CCSc1nsc(NC(=O)Nc2ccc(F)cc2F)n1 | 62 | -12 | · | 16 | ·
CCC(=O)N1CCc2cc(-c3csc(NC(=O)c4ccco4)n3)ccc21 | 62 | -1 | 0 | 45* | 5
O=C(Nc1ccc(Br)cc1)Nc1ccccc1F | 52 | -11 | 0 | ? | 20
CSc1nccc(N/N=C/c2ccccc2)n1 | 97* | 1 | 0 | 52 | 37*
O=C(Nc1ccc2c(c1)OCCO2)c1ccccc1Cl | · | · | 0 | -10 | 40*
COc1ccc(C(=O)NCCn2cc(SCC(=O)NCc3ccco3)c3ccccc32)cc1 | 4 | 0 | · | 52* | ·
Nc1ccc(-c2cnc(-c3ccc(N)cc3)nc2)cc1 | · | 77* | · | -58 | ·
O=C(c1cccs1)N1CCN=C1SCc1ccccc1 | 13 | 7 | · | · | 2
Cc1noc(C)c1S(=O)(=O)Nc1ccc2c(c1)C(=O)N([C@@H](C)CO)C[C@@H](C)[C@H](CN(C)C(=O)c1ccncc1)OCCCC[C@H](C)O2 | · | · | 0 | 1 | ·
O=C1/C(=C/Nc2cccc([N+](=O)[O-])c2)CCc2ccccc21 | 39 | 6 | 0 | · | 90*
COc1cc(Cl)ccc1OCc1cc(C(=O)N2C[C@]3(C)C[C@H]2CC(C)(C)C3)no1 | 125* | · | 0 | · | 26
Cc1cc(C(=O)Nc2cccc(-c3ccc(N4CCOCC4)nn3)c2)ccc1[N+](=O)[O-] | 76 | -16 | 0 | · | 27
O=C(Nc1nccs1)c1ccc(N2CCOCC2)c([N+](=O)[O-])c1 | 64 | -3 | 0 | 40 | 43*
Cc1ccc2nc(-c3ccc(NC(=S)NCC(C)(C)CN(C)C)cc3)sc2c1 | 14 | -2 | 0 | -14 | 56*
CCCCOc1ccc(C(=O)Nc2ccc3c(c2)OCO3)cc1 | 71 | -3 | 0 | 42* | 35*
COc1cccc2sc3ccc(NCc4ccc5c(c4)OCO5)cc3c(=O)c12 | 20 | -10 | 1 | 15 | 0
O=C(CNC(=O)c1ccccc1F)c1ccccc1 | · | 10 | 0 | -14 | 38*
COCOCCn1cc(CN2CCS(=O)(=O)N(Cc3ccc(-c4ccc(Cl)nc4)cc3)C(CC(C)C)C2=O)nn1 (centres undefined) | · | -3 | 1 | 45* | 0
COc1ccc(NC(=O)Nc2ccc(Br)cn2)cc1OC | 42 | -7 | · | 17 | -1
SMILES | MITF TRPM1 HTS | Vif inh | XiGFP reactiv | esBAF inh | Wnt bcat act
O=C(CSc1nnc(-c2cccc(Cl)c2)o1)Nc1ccc2c(c1)OCCO2 | 88* | -4 | · | 32 | -2
Cc1ccc(S(=O)(=O)N(C)C[C@H]2Oc3ccc(NC(=O)Nc4cccc5ccccc45)cc3C(=O)N([C@H](C)CO)C[C@@H]2C)cc1 | · | · | 0 | -3 | ·
CC(C)NC(=O)COc1ccccc1C#N | -4 | -8 | 0 | · | -1
C/C(=N\NC(=O)CNC(=O)c1ccc(F)cc1)c1ccco1 | -5 | 73* | 0 | -1 | -2
COC(=O)c1ccc2nc(NC(=O)C3CCCCC3)sc2c1 | 38 | 7 | 0 | · | 23
CN(C(=O)c1cc2c(=O)n3ccccc3nc2n1C)C1CCCCC1 | 69 | 1 | 0 | 11 | 37*
CC1(C)CC(=O)C=C(c2ccc(-c3ccc(S(C)(=O)=O)cc3)cc2)C1=O | · | · | 1 | 65* | -1
CCCc1c(C)c2cccc(C)c2[nH]c1=O | 12 | · | · | 5 | ·
O=C(COC(=O)c1cc(=O)[nH]c2ccccc12)Nc1nc(-c2ccc(F)cc2)cs1 | 46 | -1 | 0 | 44* | 24
CN(C)c1ccc(-c2ccc3c(=O)c4ccccc4n(C)c3c2)cn1 | 27 | 7 | 0 | 49* | 36*
O=C(/C=C/c1cccnc1)c1ccc(NC(=O)c2cccc(Br)c2)cc1 | 7 | 1 | · | 19 | ·
C/C(=N\Nc1ccc(Cl)c(C(=O)O)c1)c1cccc2ccccc12 | · | 65* | 0 | 8 | 4
COc1ccc(C(=O)CC(=O)c2ccc(OC)cc2)cc1 | 46 | -8 | 0 | 4 | 2
C/C(N)=C(/C#N)C(=O)CSc1nnc(Nc2cccc(C)c2C)s1 | 45 | -4 | 0 | 86*! | 14
Cc1csc(NC(=O)c2ccc(N3CCCC3=O)cc2)n1 | -41 | 14 | 0 | · | 35*
COn1c(-c2ccc(Cl)cc2)nc2ccc(Cl)cc21 | 22 | 4 | · | 5 | 57*
COC1=C/C(=C/c2c(O)c(C#N)c3ccccn23)C=CC1=O | 0 | ? | 0 | 55* | 34*
COc1cc(SC)ccc1C(=O)Nc1ccc2c(c1)CCC2 | 63 | 1 | 0 | 47* | -1
C=CCn1c(-c2csc(-c3ccccc3)n2)n[nH]c1=S | 5 | -7 | · | 6 | 1
N#Cc1ccsc1NC(=O)CN1C(=O)NC2(CCCC2)C1=O | -1 | -10 | 0 | 45* | 8
O=C(Nc1ccc2c(c1)OCCO2)c1c(F)cccc1F | 102* | -5 | · | -11 | 21
c1cncc(CNc2cccc(-c3nc4ccccc4[nH]3)c2)c1 | 58 | -1 | 0 | · | 50*
O=C(C[C@H]1CC[C@@H]2[C@H](COC[C@H](O)CN2Cc2ccc(C(F)(F)F)cc2)O1)NCCc1ccccc1 | · | · | 0 | 18 | ·
COc1ccc(C(=O)CSc2ccccc2C(=O)O)cc1 | -6 | -27 | 0 | · | 44*
C[C@@H](NC(=O)C[C@@H]1CC[C@@H]2[C@H](COC[C@@H](O)CN2C(=O)Nc2cc(Cl)cc(Cl)c2)O1)c1ccccc1 | · | · | 0 | -18 | ·
C[C@@H]1CN([C@H](C)CO)C(=O)CCCn2cc(nn2)CO[C@@H]1CN(C)C(=O)Nc1ccc(C(C)(C)C)cc1 | · | · | 0 | 7 | ·
COCCNC(=O)C[C@@H]1C=C[C@H](NC(=O)NC2CCCC2)[C@@H](CO)O1 | · | · | 0 | -5 | ·
COCC(=O)Nc1ccc2c(c1)OC[C@H](C)N(CCc1ccccc1)C[C@H](C)[C@@H](OC)CN(C)C2=O | · | · | 0 | · | ·
